# Several values for one entry are separate records, joined by “and”; a condition that tells them apart may be missing. Equal entries are not always repeated.
# Tested on: HEK-293T
# Assay: Multiplex assay against HEK293T;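 on Population Tubulin-Different-Phenotype (%): share of the cells with healthy nuclei that show this phenotype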
# Format: toxicity, cell-based
# Conditions: human
# How it was run: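 Imaging took place on a CQ1 microscope at 37°C and 5% CO2 once compound had been added to live cells stained at seeding with Hoechst33342, BioTracker Green Microtubule Cytoskeleton Dye, MitoTracker Red and Annexin V Alexa Fluor 680. CellPathfinder machine-learning gating classed cells as Hoechst high-intensity objects or normal cells, classed normal cells as having healthy, pyknosed or fragmented nuclei, and classed pyknosed cells as mitotic or apoptotic. Tubulin, mitochondrial-mass and membrane-permeability phenotypes are per cents of the healthy-nucleus cells.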
# [1] = 12 h, 1 µM, compound concentration 1 uM, replicate 1
# [2] = 12 h, 1 µM, compound concentration 1 uM, replicate 2
# [3] = 12 h, 10 µM, compound concentration 10 uM, replicate 1
# [4] = 12 h, 10 µM, compound concentration 10 uM, replicate 2
# [5] = 24 h, 1 µM, compound concentration 1 uM, replicate 1
# [6] = 24 h, 1 µM, compound concentration 1 uM, replicate 2
# [7] = 24 h, 10 µM, compound concentration 10 uM, replicate 1
# [8] = 24 h, 10 µM, compound concentration 10 uM, replicate 2
# [9] = 48 h, 10 µM, compound concentration 10 uM, replicate 1
# [10] = 48 h, 10 µM, compound concentration 10 uM, replicate 2
smiles,measurement,setting,value
COCC(=O)NC/C=C/c1ccc2ncnc(Nc3ccc(Oc4ccc(C)nc4)c(C)c3)c2c1 [CP-724714],Population Apoptotic (%),[1],22% and 23%
same,Population Fragmented Nuclei (%),[1],14% and 11%
same,Population Healthy Nuclei (%),[1],39% and 69%
same,Population Hoechst High Intensity Objects (%),[1],16% and 10%
same,Population Mitotic Cells (%),[1],77% and 76%
same,Population Normal (%),[1],83% and 89%
same,Population Pyknosed Nuclei (%),[1],46% and 18%
same,Total Cell Count,[1],617 and 674
same,Population Apoptotic (%),[2],16% and 8%
same,Population Healthy Nuclei (%),[2],70% and 89%
same,Population Hoechst High Intensity Objects (%),[2],3% and 2%
same,Population Mitotic Cells (%),[2],83% and 91%
same,Population Normal (%),[2],96% and 97%
same,Total Cell Count,[2],843 and 1632
same,Population Apoptotic (%),[3],66%
same,Population Fragmented Nuclei (%),[3],19%
same,Population Healthy Nuclei (%),[3],18%
same,Population Hoechst High Intensity Objects (%),[3],19%
same,Population Membrane Permeable-Phenotype (%),[3],2%
same,Population Mitochondria Different-Phenotype (%),[3],100%
same,Population Mitotic Cells (%),[3],33%
same,Population Normal (%),[3],80%
same,Population Pyknosed Nuclei (%),[3],62%
same,Population Tubulin-Different-Phenotype (%),[3],100%
same,Total Cell Count,[3],329
same,Population Apoptotic (%),[4],48%
same,Population Fragmented Nuclei (%),[4],12%
same,Population Healthy Nuclei (%),[4],12%
same,Population Hoechst High Intensity Objects (%),[4],6%
same,Population Membrane Permeable-Phenotype (%),[4],11%
same,Population Mitochondria Different-Phenotype (%),[4],96%
same,Population Mitotic Cells (%),[4],51%
same,Population Normal (%),[4],93%
same,Population Pyknosed Nuclei (%),[4],75%
same,Population Tubulin-Different-Phenotype (%),[4],92%
same,Total Cell Count,[4],230
same,Population Apoptotic (%),[5],31% and 18%
same,Population Fragmented Nuclei (%),[5],13% and 9%
same,Population Healthy Nuclei (%),[5],54% and 81%
same,Population Hoechst High Intensity Objects (%),[5],12% and 6%
same,Population Membrane Permeable-Phenotype (%),[5],19%
same,Population Mitotic Cells (%),[5],68% and 81%
same,Population Normal (%),[5],87% and 93%
same,Total Cell Count,[5],614 and 832
same,Population Apoptotic (%),[6],14% and 5%
same,Population Healthy Nuclei (%),[6],65% and 76%
same,Population Hoechst High Intensity Objects (%),[6],4% and 2%
same,Population Membrane Permeable-Phenotype (%),[6],10% and 9%
same,Population Mitotic Cells (%),[6],85% and 94%
same,Population Normal (%),[6],95% and 97%
same,Total Cell Count,[6],1006 and 2815
same,Population Apoptotic (%),[7],71%
same,Population Fragmented Nuclei (%),[7],23%
same,Population Healthy Nuclei (%),[7],17%
same,Population Hoechst High Intensity Objects (%),[7],19%
same,Population Membrane Permeable-Phenotype (%),[7],0%
same,Population Mitochondria Different-Phenotype (%),[7],97%
same,Population Mitotic Cells (%),[7],28%
same,Population Normal (%),[7],80%
same,Population Pyknosed Nuclei (%),[7],58%
same,Total Cell Count,[7],336
same,Population Apoptotic (%),[8],70%
same,Population Fragmented Nuclei (%),[8],7%
same,Population Healthy Nuclei (%),[8],28%
same,Population Hoechst High Intensity Objects (%),[8],6%
same,Population Membrane Permeable-Phenotype (%),[8],6%
same,Population Mitochondria Different-Phenotype (%),[8],98%
same,Population Mitotic Cells (%),[8],29%
same,Population Normal (%),[8],93%
same,Population Pyknosed Nuclei (%),[8],63%
same,Population Tubulin-Different-Phenotype (%),[8],95%
same,Total Cell Count,[8],245
same,Population Apoptotic (%),[9],62%
same,Population Fragmented Nuclei (%),[9],26%
same,Population Healthy Nuclei (%),[9],10%
same,Population Hoechst High Intensity Objects (%),[9],22%
same,Population Membrane Permeable-Phenotype (%),[9],7%
same,Population Mitochondria Different-Phenotype (%),[9],82%
same,Population Mitotic Cells (%),[9],37%
same,Population Normal (%),[9],77%
same,Population Pyknosed Nuclei (%),[9],62%
same,Population Tubulin-Different-Phenotype (%),[9],92%
same,Total Cell Count,[9],347
same,Population Apoptotic (%),[10],66%
same,Population Fragmented Nuclei (%),[10],8%
same,Population Healthy Nuclei (%),[10],51%
same,Population Hoechst High Intensity Objects (%),[10],5%
same,Population Mitochondria Different-Phenotype (%),[10],90%
same,Population Mitotic Cells (%),[10],33%
same,Population Normal (%),[10],94%
same,Population Pyknosed Nuclei (%),[10],39%
same,Population Tubulin-Different-Phenotype (%),[10],96%
same,Total Cell Count,[10],291

# Source: ChEMBL document CHEMBL4689842, “EUbOPEN Chemogenomics Library wave 1” (2021)
